Published values of several laboratories.
Cell line: BT-549
Observed: cell growth or viability

| Structure (SMILES) | technique | concentration | time | endpoint | result |
| --- | --- | --- | --- | --- | --- |
| COc1ccc(C(=O)/C=C/c2cccc(Cl)c2Cl)cc1S(N)(=O)=O | SRB |  | 48 h | GI50 | 4700 nM |
| COc1cc(-c2ccc(-c3ccc(C(=N)N)nc3)s2)cc(OC)c1OC | SRB |  |  | GI50 | 1670 nM |
| COc1ccc(C(=O)/C=C/c2cccc3ccccc23)cc1S(N)(=O)=O | SRB |  | 48 h | GI50 | 1800 nM |
| O=C1Nc2ccccc2C1=NNc1nnc2n1N=C(c1ccccc1)CS2 | SRB | 10 µM |  | inhibition | 28% |
| COc1ccc(-c2ccc(-c3ccc(C(=N)N)nc3)s2)cc1 | SRB |  |  | GI50 | 1700 nM |
| Cl.Oc1cccc2c1[nH]c1c(C3=CC4(O)CC/C=C\CCCCN5CCC3C3(CC6/C=C\CCCCN6C43)C5)nccc12 (single isomer, unassigned; (+)) | neutral red |  | 48 h | IC50 | 1.05 µg/mL |
| CC(=O)O[C@H]1C(=O)[C@@]2(C)[C@H]([C@H](OC(=O)c3ccccc3)[C@]3(O)C[C@H](OC(=O)[C@H](O)[C@@H](NC(=O)c4ccccc4)c4ccccc4)C(C)=C1C3(C)C)[C@]1(OC(C)=O)CO[C@@H]1C[C@@H]2O | ATP luminescence |  | 72 h | IC50 | 3.1 nM |
| COc1cccc2c1C(=O)c1c(O)c3c(c(O)c1C2=O)C[C@@](O)(C(=O)CO)C[C@@H]3O[C@H]1C[C@H](N)[C@H](O)[C@H](C)O1 | neutral red |  | 48 h | IC50 | 1.05 µg/mL |
| COc1cccc(Oc2ccccc2NC(=O)CNC(=O)c2cccc3ccccc23)c1 | SRB |  | 48 h | GI50 | 295 nM |
| CC(=O)O[C@@]12CO[C@@H]1C[C@H](O)[C@@]1(C)C(=O)[C@H](O)C3=C(C)[C@@H](OC(=O)[C@H](O)[C@@H](NC(=O)OC(C)(C)C)c4ccccc4)C[C@@](O)([C@@H](OC(=O)c4ccccc4)[C@H]21)C3(C)C | ATP luminescence |  | 72 h | IC50 | 1 nM |
| C#C[C@@]1(O)[C@@H](CO)O[C@@H](n2cc(Br)c3c(N)ncnc32)[C@@H]1O | SRB |  |  | GI50 | 147 nM |
